# The source made the active and inactive calls. The rule behind the calls is not given here.
# Assays:
# HT-29 = test: Antiproliferative activity against human HT-29 cells after 48 hrs by sulforhodamine B assay; type: functional, cell-based; settings: HT-29, 48 h
# M21 [1] = test: Antiproliferative activity against human M21 cells after 48 hrs by sulforhodamine B assay; type: functional, cell-based; settings: M21, 48 h
# MCF7 = test: Antiproliferative activity against human MCF7 cells after 48 hrs by sulforhodamine B assay; type: functional, cell-based; settings: MCF7, 48 h
# M21 [2] = test: Cell cycle arrest in human M21 cells assessed as accumulation at G0/G1 phase at 5 times IC50 after 24 hrs using propidium iodide staining by flow cytometric analysis (reference value: 61%); type: functional
# M21 [3] = test: Cell cycle arrest in human M21 cells assessed as accumulation at S phase at 5 times IC50 after 24 hrs using propidium iodide staining by flow cytometric analysis (reference value: 30%); type: functional
# M21 [4] = test: Cell cycle arrest in human M21 cells assessed as accumulation at G2/M phase at 5 times IC50 after 24 hrs using propidium iodide staining by flow cytometric analysis (reference value: 9%); type: functional
# MDA-MB-231 = test: Displacement of N,N'-ethylenebis(iodoacetamide) from colchicine-binding site of beta-tubulin in human MDA-MB-231 cells at 1000 times IC50 preincubated for after 2 hrs before N,N'-ethylenebis(iodoacetamide) addition measured after 1.5 hrs by chemiluminescence assay; type: cell-based
# Outline: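 EBI (100 μM final) added for 1.5 h at 37 °C; controls received 0.5% DMSO. Lysates (20 μg protein) run on 10% SDS-PAGE and blotted with anti-β-tubulin (TUB 2.1). β-tubulin–EBI adduct band detected by ECL.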
# M21 [5] = test: Disruption of cytoskeleton microtubule structure of human M21 cells at 5 times IC50 after 16 hrs by indirect immunofluorescence assay; type: functional, cell-based
# Outline: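 Fixed in 3.7% formaldehyde, permeabilized with saponin, and stained with anti-β-tubulin (TUB 2.1), Alexa-488 secondary and DAPI. Microtubule structure scored by fluorescence microscopy.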
IC50 (HT-29) [µM],IC50 (MCF7) [µM],SMILES,IC50 (M21 [1]) [µM],Activity (M21 [2]) [%],Activity (M21 [3]) [%],Activity (M21 [4]) [%],inhibition (MDA-MB-231),Activity (M21 [5])
0.11,0.17,O=C1NCCN1c1ccc(S(=O)(=O)Oc2c(Cl)cc(Cl)cc2Cl)cc1,0.12,,,,,
> 1,> 1,Cc1ccc(OS(=O)(=O)c2ccc(N3CCCNC3=O)cc2)c(C)c1,> 1,,,,,
0.03,0.03,O=C1NCCN1c1ccc(S(=O)(=O)Oc2cc(Cl)c(Cl)cc2Cl)cc1,0.031,1,0,99,Active,Active
> 1,> 1,O=C1NCCCN1c1ccc(S(=O)(=O)Oc2c(Cl)cc(Cl)cc2Cl)cc1,> 1,,,,,
0.075,0.1,O=C1NCCN1c1ccc(S(=O)(=O)Oc2ccc(F)c(F)c2)cc1,0.047,2,26,72,Active,Active
0.49,0.73,COc1cc(OS(=O)(=O)c2ccc(N3CCCNC3=O)cc2)cc(OC)c1OC,0.24,,,,,
0.04,0.083,CCOc1ccccc1OS(=O)(=O)c1ccc(N2CCNC2=O)cc1,0.024,1,19,80,Active,Active
> 1,> 1,CCc1ccccc1OS(=O)(=O)c1ccc(N2CCCNC2=O)cc1,> 1,,,,,
0.18,0.33,Cc1ccc2cccc(OS(=O)(=O)c3ccc(N4CCNC4=O)cc3)c2n1,0.13,,,,,
0.044,0.056,CCOc1ccc(OS(=O)(=O)c2ccc(N3CCNC3=O)cc2)cc1,0.039,2,23,75,,Active
0.1,0.06,O=C1NCCN1c1ccc(S(=O)(=O)Oc2cccc([N+](=O)[O-])c2)cc1,0.048,56,13,31,Active,Active
0.15,0.19,CCc1ccc(OS(=O)(=O)c2ccc(N3CCNC3=O)cc2)cc1,0.12,,,,,
> 1,> 1,CCCc1ccccc1OS(=O)(=O)c1ccc(N2CCCNC2=O)cc1,> 1,,,,,
0.15,0.21,O=C1NCCN1c1ccc(S(=O)(=O)Oc2ccc(I)cc2)cc1,0.11,,,,,
> 1,> 1,O=C1NCCCN1c1ccc(S(=O)(=O)Oc2cccc(F)c2)cc1,> 1,,,,,
> 1,> 1,Cc1ccccc1OS(=O)(=O)c1ccc(N2CCCNC2=O)cc1,> 1,,,,,
0.041,0.055,O=C1NCCN1c1ccc(S(=O)(=O)Oc2ccc(F)cc2F)cc1,0.035,2,26,72,Active,Active
0.077,0.11,CCCc1ccc(OS(=O)(=O)c2ccc(N3CCNC3=O)cc2)cc1,0.059,1,18,81,Active,Active
0.061,0.087,CCc1ccccc1OS(=O)(=O)c1ccc(N2CCNC2=O)cc1,0.052,0,0,100,Active,Active
0.055,0.071,O=C1NCCN1c1ccc(S(=O)(=O)Oc2ccccc2I)cc1,0.04,4,25,71,Active,Active
> 1,> 1,O=C1NCCN1c1ccc(S(=O)(=O)Oc2ccc(-n3ccnc3)cc2)cc1,> 1,,,,,
> 1,> 1,O=C1NCCN1c1ccc(S(=O)(=O)Oc2ccc([N+](=O)[O-])cc2)cc1,0.57,,,,,
0.076,0.069,CCCc1ccccc1OS(=O)(=O)c1ccc(N2CCNC2=O)cc1,0.061,0,0,100,Active,Active
1,0.27,Nc1cccc(OS(=O)(=O)c2ccc(N3CCNC3=O)cc2)c1,0.17,,,,,
> 1,> 1,O=C1NCCCN1c1ccc(S(=O)(=O)Oc2cc(Cl)c(Cl)cc2Cl)cc1,> 1,,,,,

IC50 (HT-29) [µM],IC50 (MCF7) [µM],SMILES,IC50 (M21 [1]) [µM],Activity (M21 [2]) [%],Activity (M21 [3]) [%],Activity (M21 [4]) [%],inhibition (MDA-MB-231),Activity (M21 [5])
> 1,> 1,Nc1ccc(OS(=O)(=O)c2ccc(N3CCNC3=O)cc2)cc1,0.92,,,,,
0.43,0.5,CN(C)c1ccc(OS(=O)(=O)c2ccc(N3CCNC3=O)cc2)cc1,0.35,,,,,
0.72,> 1,Cc1ccc(OS(=O)(=O)c2ccc(N3CCCNC3=O)cc2)cc1,> 1,,,,,
0.34,0.32,O=C1NCCN1c1ccc(S(=O)(=O)Oc2c(F)c(F)c(F)c(F)c2F)cc1,0.22,,,,,
0.042,0.054,O=C1NCCN1c1ccc(S(=O)(=O)Oc2cccc(F)c2)cc1,0.031,7,9,84,Active,Active
0.031,0.05,Cc1cccc(OS(=O)(=O)c2ccc(N3CCNC3=O)cc2)c1C,0.017,5,32,63,Active,Active
0.051,0.05,Cc1ccc(OS(=O)(=O)c2ccc(N3CCNC3=O)cc2)c(C)c1,0.039,0,0,100,Active,Active
0.07,0.1,O=C1NCCN1c1ccc(S(=O)(=O)Oc2ccc3[nH]ccc3c2)cc1,0.065,19,17,64,Active,Active
> 1,> 1,O=C1NCCN1c1ccc(S(=O)(=O)Oc2ccccc2)cc1,> 1,,,,,
0.029,0.034,COc1cccc(OS(=O)(=O)c2ccc(N3CCNC3=O)cc2)c1,0.024,1,1,98,Active,Active
0.15,0.42,O=C(NCCCl)Nc1cccc(CCCCCO)c1,0.23,1,11,88,,Active
0.48,0.77,O=C1NCCN1c1ccc(S(=O)(=O)Oc2ccccn2)cc1,0.29,,,,,
> 1,> 1,Cc1cccc(OS(=O)(=O)c2ccc(N3CCCNC3=O)cc2)c1,> 1,,,,,
0.14,0.18,Cc1cc(OS(=O)(=O)c2ccc(N3CCNC3=O)cc2)ccc1[N+](=O)[O-],0.1,,,,,
> 1,> 1,O=C1NCCN1c1ccc(S(=O)(=O)Oc2ccncc2)cc1,> 1,,,,,
> 1,> 1,COc1cccc(OS(=O)(=O)c2ccc(N3CCCNC3=O)cc2)c1,> 1,,,,,
0.18,0.22,COc1ccccc1OS(=O)(=O)c1ccc(N2CCNC2=O)cc1,0.13,,,,,
0.19,0.27,O=C1NCCN1c1ccc(S(=O)(=O)Oc2ccccc2[N+](=O)[O-])cc1,0.15,,,,,
0.78,0.92,CCC(C)c1ccc(OS(=O)(=O)c2ccc(N3CCNC3=O)cc2)cc1 (stereo not drawn),0.83,,,,,
> 1,> 1,O=C1NCCCN1c1ccc(S(=O)(=O)Oc2ccc(Cl)cc2)cc1,> 1,,,,,
0.54,0.89,CCCCOc1ccc(OS(=O)(=O)c2ccc(N3CCNC3=O)cc2)cc1,0.53,,,,,
0.67,0.6,Cc1cc(OS(=O)(=O)c2ccc(N3CCNC3=O)cc2)ccc1N,0.36,,,,,
> 1,> 1,CC(C)(C)[Si](C)(C)Oc1ccc(OS(=O)(=O)c2ccc(N3CCNC3=O)cc2)cc1,> 1,,,,,
> 1,> 1,O=C1NCCCN1c1ccc(S(=O)(=O)Oc2ccc(F)cc2)cc1,> 1,,,,,
> 1,> 1,O=C1NCCN1c1ccc(S(=O)(=O)Oc2ccc(O)cc2)cc1,> 1,,,,,

# Source: ChEMBL document CHEMBL1799919, “Design, synthesis, biological evaluation, and structure-activity relationships of substituted phenyl 4-(2-oxoimidazolidin-1-yl)benzenesulfonates as new tubulin inhibitors mimicking combretastatin A-4” (J Med Chem, 2011)
